Source: PubChem (Sanford-Burnham Center for Chemical Genomics)
The list is not random: actives were taken first. Their share in the collection is about 1.8%.
CHOP UPR activ: apoptotic UPR (CHOP) activation; activation, % at 10 µM; 0.34% of 330,000 active; CHO-CHOP luciferase reporter, luminescence; percent of tunicamycin response over DMSO baseline; AID 449763;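 active = at 10 µM dose, activation of 40% or more, normalized to positive control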;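 also: 100% = tunicamycin at 10 µg/mL and 0% = DMSO alone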
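Dosing – one dose, 10 µM in 0.5% DMSO · System – CHO-CHOP cells, stable luciferase reporter of PERK-eIF2a-CHOP signalling · Input – 500 cells/well · Control set – tunicamycin 10 µg/mL final as positive, DMSO-only wells as negative · Timing – 6 h compound treatment, 37 °C · Measure – % activation vs tunicamycin · Technique – luminescence read with Steady-Glo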
Jurkat NFkB inh: lowers PMA/ionomycin-induced NF-kB signal in Jurkat cells | PMA/ionomycin-induced NF-kB luciferase reporter, luminescence | inhibition, % at 4 µM | 0.53% of 330,000 active | AID 435003; in the data active = inhibition above about 50%
CRFR2-BP antag: blocks CRF-induced signaling of the CRF-BP/CRF-R2 complex | HEK293 CRF-R2/CRF-BP, CRF-induced calcium fluorescence | inhibition, % at 11.8 µM | 0.59% of 350,000 active;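 active = inhibition of the ligand-induced calcium signal above about 50% at the single tested concentration, limit read from the data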
UPR XBP1 act: adaptive UPR (XBP1) activation; CHO-XBP1 luciferase reporter, IRE1-XBP1 UPR activation, luminescence; percent of tunicamycin response, DMSO as zero; activation, % at 20 µM; 0.33% of 330,000 active;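 active = versus positive control, 20 µM dose yields 30% or more activation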;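 also: 100% = tunicamycin at 10 µg/mL and 0% = DMSO only wells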
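Material: IRE1-XBP1 luciferase reporter CHO line / Quantity: one thousand reporter cells per well / Buffer or medium: F12 with 10% serum / Compound: 20 µM single concentration, DMSO 1% / Times: 6 h treatment, 37 °C / Detection: Steady-Glo luciferase glow luminescence, 10 min after reagent addition / Benchmarks: tunicamycin high, DMSO low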
697 NFkB inh: inhibitors of the PMA/ionomycin-induced NF-kB reporter in 697 B cells | 697 B-cell NF-kB luciferase reporter, 16 h | inhibition, % at 4 µM | 0.33% of 330,000 active; in the data active = inhibition above about 35%
Jurkat NFkB conf: lowers PMA/ionomycin-induced NF-kB signal in Jurkat cells; shares compounds with Jurkat NFkB inh; Jurkat NF-kB luciferase, 16 h; inhibition, % at 4 µM; 27% of 2,700 active;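 active = inhibition reaching about 45% at 4 µM in either replicate, limit read from the data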;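 also: plate controls were PMA/ionomycin stimulated DMSO wells for no effect and unstimulated DMSO wells for full effect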
697 NFkB conf: inhibitors of the PMA/ionomycin-induced NF-kB reporter in 697 B cells, retest; shares compounds with 697 NFkB inh; 697 B-cell NF-kB luciferase, 16 h; inhibition, % at 4 µM; 35% of 2,000 active; in the data active = inhibition mostly above about 28%, no sharp cut-off; inactive = mostly below about 22%
CHOP UPR conf: apoptotic UPR (CHOP) activation, confirmed | shares compounds with CHOP UPR activ | CHO-CHOP cells, CHOP-luciferase reporter luminescence; percent of tunicamycin response, DMSO as zero | activation, % at 10 µM | 64% of 1,000 active; in the data active = activation above about 33%;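 also: 0% = DMSO wells and 100% = tunicamycin 10 µg/mL wells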
UPR XBP1 confirm: adaptive UPR (XBP1) activation, confirmed; shares compounds with UPR XBP1 act; CHO-XBP1 IRE1-XBP1 luciferase reporter, luminescence; activation, % at 20 µM; 63% of 1,000 active; AID 485299;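 active = reporter signal at least 30% of the positive control's activation in two or more of four replicate wells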;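 also: plate controls were DMSO negative control for no effect and tunicamycin 10 µg/mL positive control for full effect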
Numbers without * were called inactive; i = inactive; · = no result given.

SMILES | CHOP UPR activ | Jurkat NFkB inh | CRFR2-BP antag | UPR XBP1 act | 697 NFkB inh | Jurkat NFkB conf | CHOP UPR conf | UPR XBP1 confirm | others
CCC1(c2ccc(F)cc2)NC(=O)N(CC(=O)Nc2cccc(S(=O)(=O)N3CCOCC3)c2)C1=O (centres undefined) | · | · | -10.2 | · | · | · | · | ·
COc1ccc(C2c3ccc4ccccc4c3Oc3ncn(CCCN(C)C)c(=N)c32)cc1 (centres undefined) | 75.7* | 52.2* | -16.3 | 54.9* | 8.9 | 22.4 | 36.5* | 60.4*
COc1cccc(N=Nc2ccc(O)c3ncccc23)c1 | 106.7* | 69.6* | 1.4 | 7.3 | -79.3 | 15.0 | 86.2* | ·
O=Cc1cc2ccccc2nc1SCc1ccc(Cl)c(Cl)c1 | 4.4 | 56.9* | -5.4 | 33.5* | -6.5 | 44.1 | · | 38.6*
C[C@@]12CCC[C@@](C)(C(=O)O)C1CC[C@@]13C[C@@H](NCc4ccccc4)[C@@](C)(CCC12)C3 (some centres undefined) | 2.8 | -8.5 | -8.1 | -2.3 | -5.3 | · | · | ·
COc1ccc2nc(NC(=O)c3cccs3)sc2c1 | -0.1 | -124.3 | -17.9 | -2.5 | -352.1 | · | · | · | 697 NFkB conf=-341.5
C/C(=N\NC(=O)CN1CCN(c2ccc(F)cc2)CC1)c1ccco1 | -1.4 | 0.2 | 2.7 | -2.1 | -3.9 | · | · | ·
Cc1ccc(S(=O)(=O)/N=C(/Nc2c(C)cccc2C)c2ccccc2)cc1 | 1.1 | 1.8 | -37.2 | -1.8 | 3.9 | · | · | ·
C[C@]12CCC3C(CC[C@H]4CCCC[C@]34C)C1CC[C@@]2(O)CNCCO (some centres undefined) | 3.6 | 56.3* | -12.1 | 33.1* | 6.6 | 17.2 | · | 2.0
CN[C@H]1CCc2cc(OC)c(OC)c(OC)c2-c2ccc(N(C)CC(OC)OC)c(=O)cc21 | -1.9 | 29.9 | 3.0 | 8.4 | -11.5 | · | · | ·
COc1ccc(Cl)cc1NC(=O)CN(C)CC(=O)N1CC(=O)Nc2ccccc21 | -0.1 | -5.0 | 9.7 | -2.7 | 1.2 | · | · | ·
C[C@]12CC[C@H](O)CC1=C[C@H](O)C1C2CC[C@@]2(C)C1CC[C@@]2(O)C#Cc1ccc(CN)cc1 (some centres undefined) | · | · | 21.4 | · | · | · | · | ·
CCOC(=O)c1c(N)sc(C(=O)Nc2ccccc2)c1C | 0.7 | -165.9 | 5.3 | -1.8 | -165.2 | -114.2 | · | ·
Cc1ccc(-c2cc(C(F)F)n3ncc(C(=O)N4CCc5ccccc54)c3n2)cc1 | 0.4 | 61.0* | -21.5 | 47.0* | -46.1 | 46.8* | · | 125.7*
CN(C)CC(CCC(CN(C)C)C(O)(c1ccccc1)c1ccccc1)C(O)(c1ccccc1)c1ccccc1 (centres undefined) | 76.8* | 64.7* | -5.2 | 34.8* | 10.6 | 15.2 | 83.8* | 42.7*
CCCCCCCCCn1c2c(c(=N)c3c1CCC3)CCCC2 | 72.1* | 97.4* | -101.9 | 44.2* | 57.6* | 80.7* | 79.3* | 44.3* | 697 NFkB conf=-12.8
COc1ccc(-c2c(C)nn3c(N4CCOCC4)cc(C)nc23)cc1OC | · | · | 12.7 | · | · | · | · | ·
CC(C)(C)C1CCCCC1NC(=O)c1ccncc1 (centres undefined) | 2.4 | -1.1 | 3.0 | 0.2 | 1.5 | · | · | ·
CCC(=O)N1c2ccc(S(=O)(=O)N3CCN(CC)CC3)cc2CC1C (centres undefined) | 0.8 | -7.6 | -5.2 | -2.6 | -19.8 | · | · | ·
O=C1c2ccccc2C(=O)C1c1nccc2ccccc12 | -8.2 | -42.5 | 14.0 | -12.0 | -321.2 | · | · | · | 697 NFkB conf=-271.4
COc1ccc(NC(=O)COc2ccc(C)c(C)c2)cc1S(=O)(=O)N1CCCCC1 | 2.4 | -6.6 | 1.3 | 1.5 | -16.1 | · | · | ·
CCOc1ccc(/C=C/C(O)=C2/C(=O)NC3(C)CC2c2ccccc2O3)cc1OC (centres undefined) | 46.2* | 63.8* | 1.5 | 41.1* | -8.0 | -15.4 | 18.8 | 45.9*
O=C1[C@H]2[C@@H](c3ccc(C(F)(F)F)cc3)N[C@]3(CCCN(Cc4ccco4)C3=O)[C@H]2C(=O)N1Cc1ccccc1 | · | · | -5.0 | · | · | · | · | ·
Cn1c(-c2ccccc2F)cc2onc(-c3ccccc3)c2c1=O | 0.1 | -232.3 | 2.3 | -2.4 | -348.8 | -97.6 | · | · | 697 NFkB conf=-402.8
CCCCCCCCCCn1c2c(c(=N)c3c1CCC3)CCC2 | 77.1* | 82.2* | -41.5 | 46.9* | 0.4 | 75.0* | 69.9* | 43.9*
SMILES | CHOP UPR activ | Jurkat NFkB inh | CRFR2-BP antag | UPR XBP1 act | 697 NFkB inh | Jurkat NFkB conf | CHOP UPR conf | UPR XBP1 confirm | others
Cc1ccc(S(=O)(=O)Nc2cccc3ncccc23)s1 | 219.5* | 82.5* | 7.1 | -6.1 | -155.9 | 21.2 | 10.1 | ·
Cc1csc2nc(COC(=O)c3ccc(Cl)c([N+](=O)[O-])c3)cc(=O)n12 | 17.2 | 52.7* | 3.6 | 71.0* | 23.8 | 26.5 | · | 2.7
C#CCOCCOCCOCCNc1nc(N2CCN(C(=O)CCCCCCCCCCNC(=O)[C@H](CCCCN)n3cc(C[C@@H](C)CC)nn3)CC2)nc(N2CCN(C(=O)CCCCCCCCCCNC(=O)[C@@H]([C@H](C)O)n3cc(C)nn3)CC2)n1 | 28.8 | 91.5* | -84.3 | 40.4* | -41.0 | 0.4 | · | 1.1
Cc1cc(N2CCN(C)CC2)ccc1NC(=O)c1c2c(nc3ccccc13)CCN(Cc1ccccc1)C2 | 15.1 | 76.6* | -16.2 | 41.5* | 10.5 | 10.8 | · | 11.9
COc1cccc(N=Nc2ccc3cccnc3c2O)c1 | 127.2* | 94.9* | -3.3 | 4.3 | -123.6 | 19.5 | 86.4* | ·
COc1ccc(-c2nnc3c4ccccc4c(C)nn23)cc1S(=O)(=O)N1CCN(CCO)CC1 | -1.1 | -2.1 | 5.0 | 11.0 | 0.1 | · | · | ·
COc1ccc(-c2coc3cc4oc(=O)c5ccccc5c4cc23)cc1F | 1.1 | 73.3* | -33.0 | 63.8* | -59.7 | 2.9 | · | 23.4
CCn1c2ccccc2c2cc(Nc3cc(C)nc4ncnn34)ccc21 | -0.6 | 64.9* | -0.3 | 35.9* | -196.6 | 48.8* | · | 23.2
COc1cc(-c2noc(C)c2/C=C/c2ccc(OC(C)=O)cc2)cc(OC)c1OC | 2.8 | 67.5* | 11.7 | 31.9* | -45.4 | 49.0* | · | 32.2*
Cc1nc2ccccc2n1-c1nc(-c2ccco2)cc(C(F)(F)F)n1 | 174.1* | 83.1* | 4.2 | 57.0* | -43.3 | 29.8 | 132.5* | 43.4*
O=C(OCC(=O)N1CCC(c2ccccc2)=N1)c1ccc(Cl)s1 | 2.3 | -172.5 | -6.5 | 1.1 | 6.0 | 7.0 | · | ·
Cc1ccsc1/C=N/Nc1nc2ccccc2s1 | 2.3 | -198.2 | -72.0 | -1.7 | -342.2 | -97.7 | · | · | 697 NFkB conf=-272.6
O=Nc1ccc(O)c2ncccc12 | -1.3 | 59.7* | 4.7 | -6.0 | i | 24.6 | · | · | 697 NFkB conf=i
